According to PubChem BioAssay:
Activity calls are given as the source filed them. Cut-off read from the data, not from the text of the source, unless noted: active = inhibition above about 30%; inactive = the rest.

Legend:
[1] = Her2 expression decrease, cell viability multiplex – SKBR3 breast tumor cells, AlphaScreen, ATP viability, primary screen (AID 461;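 active = Her2 level under about 52% in both replicate screens, with viability over 70% of control, limit read from the data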;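 for Her2 level: lower value means less Her2 protein in the cells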;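 for viability: percent of carrier control wells set as 100% viability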); details: SKBR3 Her2 protein level, 18-24 h, measured here: SKBR3 viability, ATP luminescence, at 10 µM
[2] = biological target: Receptor tyrosine-protein kinase erbB-2 (Homo sapiens) (UniProt P04626); experiment: as above; details: 18-24 h, at 10 µM, stronger effect = lower value
[3] = reduced viability of SK-BR-3 breast cancer cells – cell-based, 24 h, human, pilot screen (AID 572;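 active = viability at or below 10% of carrier control in both of two separate runs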;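 note: compound exposure lasted between 18 and 24 h rather than exactly 24 h; 100% = carrier-treated control wells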); details: SK-BR-3 viability, CellTiter-Glo luminescence, at 10 µM, stronger effect = lower value
[4] = HUVEC growth inhibition – cell-based, human, primary screen (AID 575;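 active = viability at or below 30% in both replicate assays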;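 note: 100% = median of untreated cell wells with 0.1% DMSO on each plate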); details: HUVEC proliferation, CellTiter-Glo luminescence, 72 h; at 10 µM; stronger effect = lower value
Procedure, shortened: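 Test system – primary HUVEC, no more than 12 passages · Dosing – one dose, 10 µM final, 0.1% DMSO · Times – 72 h treatment at 37 °C · Measured by – ATP-based CellTiter-Glo luminescent read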

[5] = H69AR cell proliferation blockers – human, duplicate replicates, primary screen (AID 580;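 active = viability at or under a set limit in both replicates, limit being median viability minus 3 SD, cut at about 48% in these data, passing the limit was not always enough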;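 note: 100% = mean luminescence of untreated wells and 0% = no signal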); details: H69AR lung tumor cells viability, ATP luminescence, 72 h; at 10 µM; stronger effect = lower value
[6] = MRP1 drug-resistance reversers in H69AR cells – cell-based, doxorubicin co-treatment, pilot screen (AID 601;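 active = viability loss from added drug above about 55%, and viability with drug at most 40%, in both replicates, limit read from the data, passing the limit was not always enough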); details: CellTiter-Glo, 72 h, at 10 µM; for differential viability (reversal): stronger effect = higher value
[7] = yeast transport mutant growth inhibition pilot in 384-well plates, post-Golgi transport modulator project (AID 636; in the data active = inhibition above about 31%); details: absorbance 615 nm, about 18 h, stronger effect = higher value
[8] = growth suppression of yeast trafficking mutant, preliminary HTS, modulators of trafficking downstream of Golgi apparatus project, 1536-format plate, OD 615 nm (AID 637); details: yeast transport mutant growth, absorbance 615 nm, 18 h; stronger effect = higher value
[9] = H69AR cells + 2 uM doxorubicin, measured here: viability with 2 uM doxorubicin, stronger effect = lower value
[10] = H69AR cells, compound alone cytotoxicity

Chain of Receptor tyrosine-protein kinase erbB-2 (Homo sapiens) (P04626 whole entry, looked up): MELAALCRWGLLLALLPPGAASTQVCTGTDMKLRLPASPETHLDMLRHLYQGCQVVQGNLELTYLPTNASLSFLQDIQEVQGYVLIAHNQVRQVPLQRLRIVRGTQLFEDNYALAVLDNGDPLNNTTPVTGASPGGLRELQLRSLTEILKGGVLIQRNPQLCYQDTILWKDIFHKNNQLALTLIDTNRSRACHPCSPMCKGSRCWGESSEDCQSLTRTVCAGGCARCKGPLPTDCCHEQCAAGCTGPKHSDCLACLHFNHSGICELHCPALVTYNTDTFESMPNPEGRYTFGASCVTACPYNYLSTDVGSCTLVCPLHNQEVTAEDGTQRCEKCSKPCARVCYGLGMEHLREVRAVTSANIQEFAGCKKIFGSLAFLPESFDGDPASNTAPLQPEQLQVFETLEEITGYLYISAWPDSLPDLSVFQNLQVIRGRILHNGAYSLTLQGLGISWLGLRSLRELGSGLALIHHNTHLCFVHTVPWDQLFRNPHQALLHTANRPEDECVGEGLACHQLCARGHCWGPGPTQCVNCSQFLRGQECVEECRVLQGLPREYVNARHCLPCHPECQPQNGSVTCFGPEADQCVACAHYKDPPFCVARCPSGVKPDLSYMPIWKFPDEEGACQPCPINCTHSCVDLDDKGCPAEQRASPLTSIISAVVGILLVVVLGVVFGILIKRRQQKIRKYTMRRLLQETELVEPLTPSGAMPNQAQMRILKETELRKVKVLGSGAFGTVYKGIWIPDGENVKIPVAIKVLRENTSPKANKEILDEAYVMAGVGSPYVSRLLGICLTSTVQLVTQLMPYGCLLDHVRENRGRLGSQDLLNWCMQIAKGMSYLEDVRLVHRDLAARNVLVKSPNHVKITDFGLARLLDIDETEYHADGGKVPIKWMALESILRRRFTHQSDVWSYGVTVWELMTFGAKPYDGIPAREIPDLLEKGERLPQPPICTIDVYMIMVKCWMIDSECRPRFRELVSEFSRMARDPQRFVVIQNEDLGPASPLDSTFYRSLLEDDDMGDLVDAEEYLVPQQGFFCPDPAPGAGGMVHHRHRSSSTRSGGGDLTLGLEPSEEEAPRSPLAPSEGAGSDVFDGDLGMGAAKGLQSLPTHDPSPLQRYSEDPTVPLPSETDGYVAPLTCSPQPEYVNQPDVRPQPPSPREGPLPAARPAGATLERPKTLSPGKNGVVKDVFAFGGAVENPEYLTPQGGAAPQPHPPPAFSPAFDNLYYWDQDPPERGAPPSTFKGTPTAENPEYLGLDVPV

SMILES | viability [1] | Her2 level [2] | viability [3] | viability [4] | viability [5] | differential viability (reversal) ([6]; H69AR cells + 2 uM doxorubicin) | viability [6, 9] | viability [6, 10] | inhibition [7] | inhibition [8]
COc1cc(OC)c(-c2nn3c(C4CCCCC4)nnc3s2)cc1OC | 102% | 116% (inactive) | 102% (inactive) | 80.8% (inactive) | 77.5% (inactive) | -2% (inactive) | 79.5% | 77.5% | -0.52% (inactive) | 2.3% (inactive)
COc1ccccc1-n1c(C)nnc1SCC(N)=O | 127% | 113% (inactive) | 127% (inactive) | 101% (inactive) | 91.6% (inactive) | 13.9% (inactive) | 77.7% | 91.6% | -5.33% (inactive) | -0.65% (inactive)
CN(C(=O)c1ccccn1)c1nnc(-c2ccncc2)s1 | 118% | 92.5% (inactive) | 118% (inactive) | 101% (inactive) | 108% (inactive) | 15.6% (inactive) | 92.8% | 108% | -3.65% (inactive) | -5% (inactive)
COc1ccc(-n2c(SCCC(=O)O)nnc2-c2ccncc2)cc1 | 96% | 96% (inactive) | 96% (inactive) | 97% (inactive) | 96.7% (inactive) | 0.675% (inactive) | 96.1% | 96.7% | -3.42% (inactive) | 0.32% (inactive)
Cn1c(=O)cc(OCC(=O)N2CCN(c3cccc(C(F)(F)F)c3)CC2)c2ccccc21 | 89% | 82% (inactive) | 89% (inactive) | 90.7% (inactive) | 75.3% (inactive) | -10% (inactive) | 85.3% | 75.3% | -6.27% (inactive) | 5.57% (inactive)
CCNCCNC(=O)c1c(O)c2ccccc2n(CC)c1=O | 126% | 90.5% (inactive) | 126% (inactive) | 84.7% (inactive) | 89.1% (inactive) | 4.78% (inactive) | 84.3% | 89.1% | -4.87% (inactive) | 0.81% (inactive)
Cc1ccc(C)c(S(=O)(=O)NCc2ccc(C(=O)N3CCN(C)CC3)cc2)c1 | 99.5% | 85.5% (inactive) | 99.5% (inactive) | 89.7% (inactive) | 91.7% (inactive) | 5.15% (inactive) | 86.5% | 91.7% | -5.68% (inactive) | -3% (inactive)
CCOc1ccc(-c2nc(C#N)c(N3CCCCCC3)o2)cc1 | 138% | 82% (inactive) | 138% (inactive) | 79.5% (inactive) | 94.7% (inactive) | -0.54% (inactive) | 95.2% | 94.7% | 0.64% (inactive) | -0.17% (inactive)
CCN(CC)C(=O)c1sc(NC(=O)c2ccco2)c(C#N)c1C | 99.5% | 103% (inactive) | 99.5% (inactive) | 88% (inactive) | 79.3% (inactive) | -7.3% (inactive) | 86.6% | 79.3% | -4.74% (inactive) | -7.26% (inactive)
CCOc1cc(C(=O)Nc2ccon2)cc(OCC)c1OCC | 100% | 110% (inactive) | 100% (inactive) | 96.8% (inactive) | 99.4% (inactive) | 2.21% (inactive) | 97.2% | 99.4% | -3.03% (inactive) | -1.17% (inactive)
Fc1cc(F)c(F)c(SCCc2ccncc2)c1F | 97% | 81.5% (inactive) | 97% (inactive) | 93.8% (inactive) | 85.3% (inactive) | 5% (inactive) | 80.3% | 85.3% | 0.67% (inactive) | 1.45% (inactive)
COC(=O)C1=C(C)OC(N)=C(C#N)C1c1ccccc1 (stereo not given) | 94.5% | 77% (inactive) | 94.5% (inactive) | 102% (inactive) | 94% (inactive) | 12.1% (inactive) | 82% | 94% | -1.18% (inactive) | -9.82% (inactive)
COc1ccc(OCC(O)Cn2c(Br)nc3c2c(=O)[nH]c(=O)n3C)cc1 (stereo not given) | 84% | 72% (inactive) | 84% (inactive) | 62.8% (inactive) | 28.5% (active) | -28.6% (inactive) | 57.1% | 28.5% | -4.4% (inactive) | 10.7% (inactive)
COc1ccc(S(=O)(=O)N2CCN(CC(=O)Nc3ccc(C)c(F)c3)CC2)cc1 | 89.5% | 93.5% (inactive) | 89.5% (inactive) | 86.4% (inactive) | 25.5% (active) | -25.9% (inactive) | 51.4% | 25.5% | -5.2% (inactive) | -1.94% (inactive)
Cc1ccc(S(=O)(=O)Cn2nnnc2CN(Cc2ccco2)CC2CCCO2)cc1 (stereo not given) | 90% | 96.5% (inactive) | 90% (inactive) | 110% (inactive) | 83.3% (inactive) | -0.665% (inactive) | 84% | 83.3% | -2.53% (inactive) | 44.8% (active)
COCCn1c(SCC(=O)Nc2cccc(OC)c2)nnc1-c1ccc(Cl)cc1 | 98.5% | 71.5% (inactive) | 98.5% (inactive) | 97% (inactive) | 84.1% (inactive) | -5.18% (inactive) | 89.3% | 84.1% | -6.4% (inactive) | 0.98% (inactive)
COc1cc(OC)c(C(=O)Nc2ccc(N(C)C)cc2)cc1OC | 111% | 84.5% (inactive) | 111% (inactive) | 103% (inactive) | 89% (inactive) | -4.37% (inactive) | 93.4% | 89% | -1.84% (inactive) | -1.9% (inactive)
CSc1nnc2c3ccccc3n(CCc3ccccc3)c2n1 | 90% | 100% (inactive) | 90% (inactive) | 68.6% (inactive) | 89.4% (inactive) | 3.33% (inactive) | 86.1% | 89.4% | -1.35% (inactive) | 46.2% (active)
CCc1nn2c(=O)cc(CSc3nc4sc5c(c4c(=O)n3C)CCCC5)nc2s1 | 100% | 98% (inactive) | 100% (inactive) | 113% (inactive) | 90% (inactive) | 0.36% (inactive) | 89.6% | 90% | -0.65% (inactive) | 10% (inactive)
COc1ccc(S(=O)(=O)NCC(c2cccnc2)N2CCN(c3ccc(F)cc3)CC2)cc1C (stereo not given) | 91.5% | 80% (inactive) | 91.5% (inactive) | 99.1% (inactive) | 87.4% (inactive) | -0.665% (inactive) | 88.1% | 87.4% | -1.04% (inactive) | -0.98% (inactive)
CCCCCCOC(=O)C(C#N)c1nc2ccccc2nc1N1CCCCC1 (stereo not given) | 94% | 88% (inactive) | 94% (inactive) | 63.8% (inactive) | 89.1% (inactive) | -11.9% (inactive) | 101% | 89.1% | -2.47% (inactive) | -2.33% (inactive)
CCN(CCNC(=O)C1CCN(S(=O)(=O)CC)CC1)c1ccccc1 | 124% | 92.5% (inactive) | 124% (inactive) | 112% (inactive) | 95.7% (inactive) | 6.31% (inactive) | 89.4% | 95.7% | -7.84% (inactive) | -8.33% (inactive)
COc1ccc(OC)c(N(CC(=O)N2CCN(c3cc(Cl)ccc3C)CC2)S(C)(=O)=O)c1 | 100% | 94% (inactive) | 100% (inactive) | 78.2% (inactive) | 75.9% (inactive) | 3.83% (inactive) | 72% | 75.9% | -5.53% (inactive) | 0.48% (inactive)
CCCCN(CCCC)CCCNC(=O)CC1Oc2ccc(C)cc2NC1=O (stereo not given) | 102% | 84.5% (inactive) | 102% (inactive) | 78% (inactive) | 90.7% (inactive) | 4.72% (inactive) | 86% | 90.7% | -6.76% (inactive) | -3.17% (inactive)
CC(=O)NC(=O)NC1CSCC1OC(C)=O (stereo not given) | 112% | 89% (inactive) | 112% (inactive) | 106% (inactive) | 92.8% (inactive) | 5.96% (inactive) | 86.9% | 92.8% | -6.53% (inactive) | 0.48% (inactive)
S=c1[nH]nc(-c2ccco2)n1-c1cccc2ccccc12 | 102% | 98.5% (inactive) | 102% (inactive) | 78.5% (inactive) | 96.9% (inactive) | 3.69% (inactive) | 93.2% | 96.9% | -0.54% (inactive) | 14.6% (inactive)
O=C(c1cnn2c(C(F)(F)F)cc(-c3ccco3)nc12)N1CCc2ccccc2C1 | 76% | 112% (inactive) | 76% (inactive) | 69.9% (inactive) | 89.6% (inactive) | 3.92% (inactive) | 85.7% | 89.6% | -1.33% (inactive) | -9.37% (inactive)
CCOC(=O)c1c(NC(=O)c2cccs2)sc2c1CCN(C(=O)OCC)C2 | 174% | 13% (active) | 174% (inactive) | 6.86% (active) | 23.3% (active) | -2.25% (inactive) | 25.5% | 23.3% | 0.39% (inactive) | -1.8% (inactive)
CCN(Cc1ccccc1)C(c1ccncc1)c1nnnn1C(C)(C)C (stereo not given) | 102% | 76% (inactive) | 102% (inactive) | 99.5% (inactive) | 78.6% (inactive) | -0.555% (inactive) | 79.1% | 78.6% | -5.73% (inactive) | 4.26% (inactive)
